In this assay the test system is Bovine brain tubulin. The assay can be described thus: turbidimetric tubulin assembly. The following applies: read-out: IC50 ± SD [μM]^[a]; 10 μM tubulin, glutamate buffer, GTP, 30°C, 20 min. The class given is biochemical, Bos taurus. The method, boiled down: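 Purified bovine brain tubulin was preincubated with varying test-compound concentrations in glutamate buffer at 30°C, then cooled to 0°C. GTP was added, and mixtures went into 0°C cuvettes and were warmed to 30°C. Assembly was followed turbidimetrically in a recording spectrophotometer. IC50 was the concentration that cut the extent of assembly by 50% after 20 min.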
As usually defined, the IC50 is the midpoint of a concentration-inhibition curve. As for `COc1ccc(/C=C\c2cc(OC)c(OC)c(OC)c2)cc1O` [1a, CA-4, reference compound], the IC50 was determined as […]. As for `COc1cc2oc(C(=O)c3cc(OC)c(OC)c(OC)c3)cc2cc1N` [3g, (5-Amino-6-methoxybenzo[b]furan-2-yl)(3,4,5-trimethoxyphenyl)methanone], the figure is 1.4 ± 0.01 µM; as for `COc1cc2oc(C(=O)c3cc(OC)c(OC)c(OC)c3)c(C)c2cc1N` [3h, (5-Amino-3-methyl-6-methoxybenzo[b]furan-2-yl)(3,4,5-trimethoxyphenyl)methanone], 0.56 ± 0.08 µM; as for `COc1cc(C(=O)c2cc3cc(N)cc(OC)c3o2)cc(OC)c1OC` [3i, (5-Amino-7-methoxybenzo[b]furan-2-yl)(3,4,5-trimethoxyphenyl)methanone], 3.1 ± 0.2 µM. As for `COc1cc(C(=O)c2oc3c(OC)cc(N)cc3c2C)cc(OC)c1OC` [3j, (5-Amino-3-methyl-7-methoxybenzo[b]furan-2-yl)(3,4,5-trimethoxyphenyl)methanone], the figure is 1.6 ± 0.1 µM.

As to `C=C(Br)C(=O)Nc1cccc2oc(C(=O)c3cc(OC)c(OC)c(OC)c3)cc12` [4a, 2-Bromo-N-[2-(3,4,5-trimethoxybenzoyl)-1-benzo[b]furan-4-yl]acrylamide], the IC50 was over 40 µM.

These data come from PMC3190670 (ChemMedChem, 2011).
